Here are results for eight molecules from ChEMBL document CHEMBL1148276, “Oral bioavailability of a new class of micro-opioid receptor agonists containing 3,6-bis[Dmt-NH(CH(2))(n)]-2(1H)-pyrazinone with central-mediated analgesia” (J Med Chem, 2004).

pIC50, pKi: −log10 of the molar value. Where only a bound is given, the exact number is not on record here.

Test [1] has as its target Delta-type opioid receptor (Rattus norvegicus, UniProt P33533). In words: Compound was tested for binding affinity towards opioid receptor delta 1 by displacing [3H]DPDPE radioligand in rat brain P2 synaptosomes membranes. Type of test: cell membranes. In outline:
(§1)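 Competition binding at equilibrium (2.5 h, 22 °C) on rat brain P2 synaptosomal membranes, preincubated to strip endogenous opioids, washed with protease inhibitor, stored in 20% glycerol at -80 °C; [3H]DAMGO (μ) or [3H]DPDPE (δ); nonspecific binding with 2 μM unlabeled peptide; GF/C filtration; Ki by Cheng-Prusoff, duplicates, 5-8 doses, 3-5 preparations.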

Test [2] has as its target Mu-type opioid receptor (Rattus norvegicus, UniProt P33535). In words: Compound was tested for binding affinity towards Opioid receptor mu 1 by displacing [3H]DAGO radioligand in rat brain P2 synaptosomes membranes. Type of test: cell membranes.
Test [3] deals with Opioid receptors; mu & delta. As to the kind of experiment: Selectivity ratio of Ki of delta-opioid receptor to mu-opioid receptor. Type of test: protein assay. Put shortly:
as §1

Test [4] concerns the target Delta-type opioid receptor (Mus musculus, UniProt P32300). As to the kind of experiment: Compound was tested for opioid receptor delta 1 agonism or antagonism in mouse vas deferens. Type of test: functional, tissue-based.
Test [5] concerns the target Mu-type opioid receptor (Cavia porcellus, UniProt P97266). In words: Compound was tested for Opioid receptor mu 1 agonism in isolated tissues from guinea pig ileum. Format: functional, tissue-based.
The test system of test [6] is Mus musculus. As to the kind of experiment: Potency relative to morphine in hot plate test in mice, intracerebroventricularly; Vale ranges from 18-21. Type of test: functional.
The species named for test [7] is Mus musculus. As to the kind of experiment: Potency relative to morphine in hot plate test in mice, perorally; Vale ranges from 0.16-0.24. Format: functional.
The test system of test [8] is Mus musculus. In words: Potency relative to morphine in hot plate test in mice, subcutaneously. Format: functional.
For test [9], the system named is Mus musculus. In words: Potency relative to morphine in tail flick test in mice, intracerebroventricularly; Vale ranges from 50-63. Format: functional. In outline:
(§2)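 Male Swiss-Webster mice (20-25 g); radiant-heat tail-flick, baseline 2-3 s, cutoff 8 s; dosing icv or sc in saline pH 7, po in water; readings from 10, 15 or 30 min respectively until return to baseline; AUC of latency vs time, 5-7 mice per point; relative potency from doses giving analgesia equivalent to morphine.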

The species named for test [10] is Mus musculus. In words: Potency relative to morphine in tail flick test in mice, perorally. Format: functional. In outline: as §2
The subject of test [11] is Mus musculus. In words: Potency relative to morphine in tail flick test in mice, subcutaneously. Type of test: functional. Put shortly: as §2

Chain of Mu-type opioid receptor (Rattus norvegicus, UniProt P33535) (P33535 whole entry): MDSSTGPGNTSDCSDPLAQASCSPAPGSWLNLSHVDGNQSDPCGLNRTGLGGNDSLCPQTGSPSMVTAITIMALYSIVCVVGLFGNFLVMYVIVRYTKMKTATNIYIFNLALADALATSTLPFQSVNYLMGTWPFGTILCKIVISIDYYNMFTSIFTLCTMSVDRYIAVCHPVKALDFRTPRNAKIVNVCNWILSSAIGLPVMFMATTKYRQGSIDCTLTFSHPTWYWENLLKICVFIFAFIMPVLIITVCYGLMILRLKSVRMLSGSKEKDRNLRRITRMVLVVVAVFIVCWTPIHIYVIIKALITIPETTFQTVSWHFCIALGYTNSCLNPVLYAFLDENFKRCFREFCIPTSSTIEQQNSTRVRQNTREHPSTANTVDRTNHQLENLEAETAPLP
Chain of Delta-type opioid receptor (Mus musculus, UniProt P32300) (P32300 whole entry): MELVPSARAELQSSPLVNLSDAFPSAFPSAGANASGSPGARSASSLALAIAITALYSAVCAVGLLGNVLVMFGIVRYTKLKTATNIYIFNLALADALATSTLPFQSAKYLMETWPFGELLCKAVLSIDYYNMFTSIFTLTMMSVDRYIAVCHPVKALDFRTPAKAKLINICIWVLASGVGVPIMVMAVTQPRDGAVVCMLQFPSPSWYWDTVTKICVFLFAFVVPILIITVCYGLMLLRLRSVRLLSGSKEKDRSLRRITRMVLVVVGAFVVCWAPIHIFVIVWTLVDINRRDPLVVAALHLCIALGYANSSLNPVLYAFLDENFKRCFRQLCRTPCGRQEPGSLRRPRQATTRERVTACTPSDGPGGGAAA
Chain of Delta-type opioid receptor (Rattus norvegicus, UniProt P33533) (P33533 whole entry): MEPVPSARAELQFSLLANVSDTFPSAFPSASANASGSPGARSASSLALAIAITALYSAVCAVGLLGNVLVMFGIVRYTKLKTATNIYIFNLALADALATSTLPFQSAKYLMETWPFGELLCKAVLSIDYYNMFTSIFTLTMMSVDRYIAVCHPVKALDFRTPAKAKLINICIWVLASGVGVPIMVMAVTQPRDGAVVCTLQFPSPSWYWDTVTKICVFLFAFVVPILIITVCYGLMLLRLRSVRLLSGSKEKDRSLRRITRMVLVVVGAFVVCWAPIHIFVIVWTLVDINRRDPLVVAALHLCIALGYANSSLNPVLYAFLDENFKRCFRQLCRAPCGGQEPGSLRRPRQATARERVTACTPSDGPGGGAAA
Chain of Mu-type opioid receptor (Cavia porcellus, UniProt P97266) (P97266 whole entry): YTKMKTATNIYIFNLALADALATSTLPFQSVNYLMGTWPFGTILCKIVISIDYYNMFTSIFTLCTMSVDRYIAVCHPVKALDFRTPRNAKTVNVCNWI

As to `Cc1nc(CCNC(=O)C(N)Cc2ccc(O)cc2)c(=O)[nH]c1CCNC(=O)C(N)Cc1ccc(O)cc1` (stereo not given), the pKi in test [1] is 5.54; on Mu-type opioid receptor [2] it was 6.51. For the same molecule, the Ratio in [3] stood at 9.4.
For the molecule `Cc1cc(O)cc(C)c1CC(N)C(=O)NCCCCc1nc(O)c(CCCCNC(=O)C(N)Cc2c(C)cc(O)cc2C)nc1C` (stereo not given), the results for the pKi (in [1]; at Mu-type opioid receptor [2]) were 7.63 and 9.94, respectively. Besides, the pIC50 is 7.38 in test [4] and 8.72 against Mu-type opioid receptor [5]. Further, the Ratio in test [3] is 204.
As to `Cc1cc(O)cc(C)c1CC(N)C(=O)NCCCc1nc(O)c(CCCNC(=O)C(N)Cc2c(C)cc(O)cc2C)nc1C.Cl.Cl` (stereo not given), the Activity with Mus musculus [6] is reported as 21; in the test listed under Mus musculus [7], 0.24; in the test on Mus musculus [8], 0.55; in the test on Mus musculus [9] it was 63; in the test listed under Mus musculus [10], 0.42; with Mus musculus [11], 0.63. The pKi in [1] is 7.88; at Mu-type opioid receptor [2], 10.38. In addition, the pIC50 in test [4] is less than 6.00; against Mu-type opioid receptor [5] it was 8.88. Besides, the Ratio in test [3] came to 307.
In test [1], `Cc1cc(O)cc(C)c1CC(N)C(=O)NCCc1nc(O)c(CCNC(=O)C(N)Cc2c(C)cc(O)cc2C)nc1C` (stereo not given) had a pKi of 8.14. Moreover, the pIC50 in test [4] was less than 5.00; against Mu-type opioid receptor [5], 7.89.
In the case of `Cc1nc(CNC(=O)C(N)Cc2ccc(O)cc2)c(=O)[nH]c1CNC(=O)C(N)Cc1ccc(O)cc1` (stereo not given), the pKi in test [1] was 5.74. In test [3], the Ratio amounted to 4.
Take `Cc1nc(CCCCNC(=O)C(N)Cc2ccc(O)cc2)c(O)nc1CCCCNC(=O)C(N)Cc1ccc(O)cc1` (stereo not given): the pKi in [1] is 5.66; at Mu-type opioid receptor [2] it was 7.15. For the same molecule, the Ratio in [3] came out at 31.
Turning to `Cc1nc(CCCNC(=O)C(N)Cc2ccc(O)cc2)c(O)nc1CCCNC(=O)C(N)Cc1ccc(O)cc1` (stereo not given), the pKi in test [1] was 6.36; on Mu-type opioid receptor [2] it was 7.59. Besides, the Ratio in test [3] is 17.
Consider `Cc1cc(O)cc(C)c1CC(N)C(=O)NCc1nc(O)c(CNC(=O)C(N)Cc2c(C)cc(O)cc2C)nc1C` (stereo not given), for which the pKi is 7.80 in [1] and 8.94 on Mu-type opioid receptor [2]. In addition, the pIC50 is less than 5.00 in test [4] and 5.77 against Mu-type opioid receptor [5]. Also, the Ratio in test [3] was determined as 13.5.
